# Most compounds without a hit are left out; they make up all but 3.4% or so of the library.
# MC4R antagonist: MC4R antagonists of cAMP signaling, primary screen, cell-based, TR-FRET, antagonist arm of biased-ligand search; Melanocortin receptor 4 (Homo sapiens), P32245; MC4R-expressing cells, MTII-stimulated cAMP, LANCE TR-FRET; inhibition, % at 6.5 µM; 360,000 tested, 0.48% active; AID 540295, 2011;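 active means inhibition above its plate's cutoff, the mean of tested wells on that plate plus 3 SD, cut at about 29% in these data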;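 further: 0% = Melanotan II alone and 100% = Melanotan II plus saturating MCL0020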
#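 System – human MC4R-expressing U2OS cells · Also added – Melanotan II · Dosing – one concentration, 6.5 µM nominal · Timing – 30-min compound, 1-h challenge, 1-h detection, room temperature · Measured by – Eu-cAMP/anti-cAMP TR-FRET, emission 671 nm · Replicates – singlicate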
# ANO1 activ: TMEM16A chloride channel activators or potentiators, primary screen, cell-based, HTS | Anoctamin-1 (Mus musculus), Q8BHY3 | HEK293 TMEM16A/YFP-H148Q/I152L, iodide quench fluorescence; stronger effect = lower value | B-score at 10 µM | 340,000 tested, 0.3% active | AID 623877, 2012;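 active means fluorescence-ratio B-score plate-corrected deviation score at least 3 library SD below zero, with starting fluorescence score within 5 deviations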;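 further: channel opened by trigger with iodide after compound preincubation; score built on the fluorescence ratio of max minus min over baseline; more negative score means more quench and so TMEM16A activation or potentiation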
# HTR2A ag: mouse Htr2a agonists via beta-arrestin recruitment, primary screen, cell-based, luminescence; AID 624169, 2012; CHO-K1 mHTR2A beta-arrestin complementation; percent of 30 µM serotonin response; 5-hydroxytryptamine receptor 2A (Mus musculus), P35363; 360,000 tested, 0.66% active; activation, % at 7.6 µM;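 active means activation above a run cutoff, the mean activation of all tested compounds plus 3 SD, cut at about 14% in these data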;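 further: 0% = plate median of compound wells and 100% = 30 µM serotonin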
# Target sequence (P35363 whole entry, looked up): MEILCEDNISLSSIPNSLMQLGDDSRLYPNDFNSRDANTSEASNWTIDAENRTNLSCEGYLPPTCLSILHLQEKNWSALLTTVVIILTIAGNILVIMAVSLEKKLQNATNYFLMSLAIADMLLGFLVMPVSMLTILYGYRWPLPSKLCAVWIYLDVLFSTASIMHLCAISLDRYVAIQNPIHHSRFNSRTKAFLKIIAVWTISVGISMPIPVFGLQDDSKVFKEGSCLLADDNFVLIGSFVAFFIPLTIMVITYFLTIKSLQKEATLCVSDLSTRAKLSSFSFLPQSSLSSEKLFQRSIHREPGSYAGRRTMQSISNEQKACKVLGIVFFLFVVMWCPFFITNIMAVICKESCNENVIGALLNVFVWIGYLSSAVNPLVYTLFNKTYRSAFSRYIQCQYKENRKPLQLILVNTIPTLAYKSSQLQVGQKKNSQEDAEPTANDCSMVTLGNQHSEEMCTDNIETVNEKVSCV
# TMEM16A inh: TMEM16A chloride channel inhibitors, primary screen, cell-based, HTS. Anoctamin-1 (Mus musculus), Q8BHY3. HEK293 TMEM16A/YFP iodide influx fluorescence, ionomycin. normalized B-score (activity score, 25-100; higher = stronger inhibition) at 10 µM. 310,000 tested, 1.2% active. AID 588511, 2011;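 active means ratio plate-corrected score three or more library SD toward inhibition, starting fluorescence score within five deviations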;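 further: score derived from kinetic fluorescence span divided by baseline fluorescence per well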
# beta cell repl: inducers of MIN6 beta-cell proliferation, primary screen, ATP luminescence, uHTS. proliferation, % at 10 µM. 330,000 tested, 0.29% active. AID 2380, 2010. MIN6 cells proliferation, ATPlite luminescence, 48 h; cells starved in 0.2% serum; 100% = growth in 10% serum;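 active means compounds whose signal lies at least 3.5 SD above the mean of all wells on their plate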;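 further: 0% = DMSO-treated cells in low-serum medium and 100% = 10% serum control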
# MC4R barr agon: MC4R agonists recruiting beta-arrestin, primary screen, cell-based, luminescence, agonist arm of biased-ligand search. 360,000 tested, 0.98% active. U2OS MC4R beta-arrestin complementation; percent of melanotan II response, DMSO zero. activation, % at 8.9 µM. AID 540308, 2011;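 active means activation above a per-plate cutoff, the mean activation of sample wells on that plate plus 3 SD, cut at about 8% in these data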
# TMEM16A reconf: TMEM16A chloride channel inhibitors, confirmation, cell-based, re-confirmation | HEK293 TMEM16A/YFP-H148Q, iodide quench fluorescence; ionomycin added to raise cell calcium | 2,300 tested, 39% active | AID 652189, 2013 | inhibition, % at 10 µM | shares compounds with TMEM16A inh;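 active means mean duplicate percent inhibition, scaled so buffer wells are 0 and the reference blocker 100, over three buffer SD above buffer mean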
# TMEM16A Ca cntr: calcium mobilization in TMEM16A/YFP HEK293 cells, confirmation, counter-screen for TMEM16A inhibitor project; shares compounds with TMEM16A inh; Fluo4 calcium mobilization; calcium response (% of ionomycin), % at 10 µM; 2,300 tested, 2% active; AID 652231, 2013;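 active means duplicate-averaged calcium signal over 20% of the ionomycin maximum, relative to buffer baseline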;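 further: each well's signal is peak minus trough fluorescence divided by its pre-addition baseline; 0% = buffer wells and 100% = ionomycin wells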
# YFP-HEK293 quench: iodide YFP quench changes in parental YFP-HEK293, counter-screen for TMEM16A inhibitor project, cell-based; shares compounds with TMEM16A inh; ionomycin; YFP ratio F(max-min)/F0 at 10 µM; 2,300 tested, under 10 active;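 active means yellow fluorescent protein signal ratio exceeding the buffer control mean by over 5 SD of those controls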;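 further: ratio is mean of duplicate wells from kinetic YFP trace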
# ClC-1 inh: ClC-1 chloride channel inhibition, selectivity assay for TMEM16A inhibitor project, cell-based, voltage-dependent ClC-1 | shares compounds with TMEM16A inh | CHO ClC-1-YFP, iodide influx fluorescence quench; iodide control reads 0, buffer control 100 | ratio percent, % at 10 µM | 2,300 tested, under 10 active;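 active means duplicate-mean ratio percent above the mean of iodide-only control wells, which defines zero, plus 5 of their SD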;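 further: higher percent means stronger block of ClC-1 iodide influx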
# Numbers without * were called inactive; i = inactive; . = no result shown.
SMILES,MC4R antagonist,ANO1 activ,HTR2A ag,TMEM16A inh,beta cell repl,MC4R barr agon,TMEM16A reconf,TMEM16A Ca cntr,YFP-HEK293 quench,ClC-1 inh
O=S(=O)(NCCNc1ncc(C(F)(F)F)cc1Cl)C(F)(F)F,16,i,1,100*,-6,0,35%*,i,-1.1,-13
O=C(NCCSCc1ccco1)Nc1cc(Cl)cc(Cl)c1,2,i,1,100*,-3,-1,34%*,i,-0.96,-20
O=S(=O)(Nc1nc(-c2ccccc2)cs1)c1cc(Cl)ccc1Cl,-1,i,4,25*,-1,0,24%*,i,-1.1,-10
CC(C)(C)c1ccc(C(=O)NNC(=O)c2ccc(Cl)cc2)cc1,4,i,1,i,0,1,.,.,.,.
COc1ccc(NS(=O)(=O)c2ccc3c(c2)N(C(C)=O)CC(C)S3)c(OC)c1 (centres undefined),-1,i,2,i,-1,0,.,.,.,.
Cc1ccc(-c2nnn(CC(=O)NC(=O)NC3CCCCC3)n2)cc1,6,i,8,.,2,7,.,.,.,.
CCOC(=O)c1c(-c2ccccc2)csc1NC(=O)CSc1nc(N)cc(N)n1,10,i,4,25*,-3,0,30%*,i,-0.85,-5
Clc1ccc(-c2ccnc(Oc3ccc4ccccc4c3)n2)cc1,3,i,-3,i,3,1,.,.,.,.
Cc1ccc(/C=C2\SC(=S)N(CCCC(=O)Nc3ccccc3C(=O)O)C2=O)cc1,1,i,-8,i,-7,0,.,.,.,.
O=C(CN1CCC(c2nc3ccccc3[nH]2)CC1)Nc1ccc2c(c1)OCO2,0,i,-4,100*,-2,-2,i,i,-1.2,-2
Cc1nnc(NC(=O)c2sc3nc(-c4cccs4)cc(C(F)(F)F)c3c2N)s1,-5,i,-3,i,-2,0,.,.,.,.
O=S(=O)(Nc1nc2ccccc2s1)c1ccc(Br)s1,14,i,4,100*,0,-2,24%*,i,-0.9,-4
CC(=O)Oc1ccc(-c2cccc(C(=O)NCC(=O)O)c2)cc1,-10,i,3,25*,1,-2,i,i,-1.1,-6
CCc1cccc(CC)c1N(COC)C(=O)Cn1c(CO)nc2ccccc21,-1,i,1,i,1,-2,.,.,.,.
COc1ccc(-c2cc(-c3ccccc3)nc(=O)[nH]2)cc1,2,i,1,i,0,0,.,.,.,.
Cc1ccc(C)c(OCC(=O)Nc2nc3ccc([N+](=O)[O-])cc3s2)c1C,12,i,-2,100*,-6,5,i,i,-1,-24
Cc1ccc(C)c(S(=O)(=O)C(C#N)c2nc3ccccc3nc2N2CC(C)OC(C)C2)c1 (centres undefined),10,i,0,25*,-4,0,18%*,i,-1,-18
Cc1nc(C(F)(F)F)ccc1C(=O)N1CCC(C)(C(=O)O)C1 (centres undefined),14,.,-1,.,.,0,.,.,.,.
CC[C@@]1(C(=O)OC)N[C@H](CN(C)S(=O)(=O)c2ccc(C(C)(C)C)cc2)[C@@H]2C(=O)N(C)C(=O)[C@@H]21,19,.,-5,.,3,0,.,.,.,.
O=C(CCCN1CCC(C(O)c2ccc(F)cc2)CC1)c1ccc(F)cc1 (centres undefined),.,.,-7,.,.,.,.,.,.,.
O=C(CCc1ccc(O)cc1)c1c(O)cc(O)cc1O,7,i,-4,25*,-4,1,18%*,i,-1,-17
COc1cc(OC)c(NC(=S)Nc2cc(Cl)cc(Cl)c2)cc1Cl,5,i,3,100*,-3,-1,18%*,i,-1.1,-34
O=C1NC[C@@H](Cc2ccc(O)cc2)N(CCCCC2CCCCC2)C1=O,.,.,2,.,.,.,.,.,.,.
COc1cccc(CN(C)C(=O)c2cc(COc3ccc4ncccc4c3)on2)c1,2,i,1,25*,-7,-2,38%*,i,-0.98,-34
O=C(OCC(=O)N1CCCc2ccccc21)c1ccc(S(=O)(=O)C(F)F)cc1,7,i,-7,i,5,-1,.,.,.,.
SMILES,MC4R antagonist,ANO1 activ,HTR2A ag,TMEM16A inh,beta cell repl,MC4R barr agon,TMEM16A reconf,TMEM16A Ca cntr,YFP-HEK293 quench,ClC-1 inh
N#Cc1c(-c2ccc(F)cc2)noc1N,16,i,1,100*,-4,-3,i,i,-1,-13
CCCC/C(O)=C1\C(=O)CC(C)(C)CC1=Nc1ccccc1OC,3,i,-6,25*,1,-2,i,i,-1.1,-4
O=C(O)CC(Cc1ccccc1)(C(=O)O)c1ccccc1 (centres undefined),16,i,1,i,-2,0,.,.,.,.
O=C(Nc1ccc(Cl)c(Cl)c1)C1C2C=CC3(O2)C1C(=O)N(CCN1CCCCC1)C3C(=O)NC1CCCCC1 (centres undefined),4,i,-7,i,0,-1,.,.,.,.
C=CCn1c(=NC(=O)c2cc(-c3cccs3)nc3ccccc23)sc2cc(S(N)(=O)=O)ccc21,1,i,4,i,-1,-4,.,.,.,.
Cc1ccc(NC(=O)Nc2nnc(-c3ccncc3)s2)cc1C,19,i,-3,25*,-6,7,i,i,-0.97,-4
